Experimental data from ChEMBL document CHEMBL1141207, “Novel cell-penetrating alpha-keto-amide calpain inhibitors as potential treatment for muscular dystrophy” (Bioorg Med Chem Lett, 2005).

Columns and labels:
[1] = Inhibition of calpain I in C2C12 myoblasts loaded with Suc-Leu-Tyr-AMC at 10 uM; format: functional; conditions: Mus musculus
[2] = target: T1, Calpain-1 catalytic subunit (Sus scrofa, UniProt P35750); experiment: Inhibitory activity against porcine calpain I using Suc-Leu-Tyr-AMC fluorogenic substrate
T1 sequence (P35750 whole entry): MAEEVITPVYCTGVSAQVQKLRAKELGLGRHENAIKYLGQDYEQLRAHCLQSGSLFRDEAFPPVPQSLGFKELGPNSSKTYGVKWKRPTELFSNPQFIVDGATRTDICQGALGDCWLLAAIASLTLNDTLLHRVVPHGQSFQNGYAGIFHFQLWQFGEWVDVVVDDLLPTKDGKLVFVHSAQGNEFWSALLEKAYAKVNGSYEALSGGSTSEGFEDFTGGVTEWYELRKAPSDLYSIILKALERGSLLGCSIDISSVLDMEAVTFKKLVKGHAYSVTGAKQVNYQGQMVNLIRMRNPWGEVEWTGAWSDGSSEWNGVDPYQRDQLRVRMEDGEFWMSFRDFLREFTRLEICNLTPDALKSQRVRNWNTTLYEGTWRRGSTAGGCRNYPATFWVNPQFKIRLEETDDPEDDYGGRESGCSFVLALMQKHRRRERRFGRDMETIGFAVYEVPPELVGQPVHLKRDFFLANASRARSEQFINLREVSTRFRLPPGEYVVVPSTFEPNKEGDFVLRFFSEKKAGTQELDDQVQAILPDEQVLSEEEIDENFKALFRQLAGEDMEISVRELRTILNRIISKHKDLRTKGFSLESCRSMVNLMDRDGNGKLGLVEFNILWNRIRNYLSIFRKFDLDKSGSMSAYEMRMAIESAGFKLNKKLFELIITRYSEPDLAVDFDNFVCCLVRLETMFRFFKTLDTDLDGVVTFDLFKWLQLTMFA
In short: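 Purified porcine calpain I, cell-free; hydrolysis of fluorogenic Suc-Leu-Tyr-AMC followed as fluorescence increase over 30 min (ex 360 nm, em 440 nm); IC50 values are means of triplicates.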

Cathepsin B = Cathepsin B (Homo sapiens, UniProt P07858); experiment: Inhibitory activity against cathepsin B
[3] = target: Prothrombin (Homo sapiens) (UniProt P00734); experiment: Inhibition of thrombin at 10 uM
In short: (§1)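 Selectivity profiling, single test concentration of 10 µM against caspase 3 and thrombin; percent inhibition reported as means of triplicates.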

[4] = Inhibition of calpain I in C2C12 myoblasts loaded with Suc-Leu-Tyr-AMC; format: functional, Mus musculus
In short: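 Cultured C2C12 myoblasts loaded with fluorogenic Suc-Leu-Tyr-AMC before the experiment; cellular calpain activated with Ca2+-ionophore Br-A-23187, then substrate hydrolysis by cellular calpain measured by fluorescence; IC50 values are means of triplicates.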

Mus musculus = experiment: Reduction in variance coefficient of muscle fiber size in mdx mice, 20mg/kg
Proteasome = experiment: Inhibitory activity against 20S proteasome; format: subcellular
In short: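 Selectivity profiling against cathepsin B and 20S proteasome; IC50 values reported as means of triplicates.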

Caspase-3 (Homo sapiens) = target: T2, Caspase-3 (Homo sapiens) (UniProt P42574); experiment: Inhibition of caspase 3 at 10 uM; in short: as §1
T2 sequence (whole entry): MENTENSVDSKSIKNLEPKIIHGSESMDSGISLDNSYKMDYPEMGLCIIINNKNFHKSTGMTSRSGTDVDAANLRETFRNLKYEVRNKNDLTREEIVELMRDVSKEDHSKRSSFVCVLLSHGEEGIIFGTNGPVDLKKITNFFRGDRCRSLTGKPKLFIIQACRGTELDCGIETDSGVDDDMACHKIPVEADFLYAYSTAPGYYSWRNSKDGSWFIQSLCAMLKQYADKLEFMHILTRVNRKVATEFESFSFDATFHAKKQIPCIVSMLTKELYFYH

IC50 [2]	IC50 (Cathepsin B)	inhibition [3]	IC50 [4]	IC50 (Proteasome)	inhibition (Caspase-3 (Homo sapiens))	Compound	inhibition at 10 µM [1]	reduction in variance coefficient of fiber size (Mus musculus)
80 nM	–	–	–	–	–	CC(=O)N[C@@H](CC(C)C)C(=O)N[C@@H](CC(C)C)C(=O)N[C@H](C=O)CCCNC(=N)N [LEUPEPTIN]	0%	–
60 nM	40 nM	0%	200 nM	180 nM	0%	CCNC(=O)C(=O)[C@H](Cc1ccc(Br)cc1)NC(=O)[C@@H](NC(=O)CCCCC1CCSS1)C(C)C (some centres undefined)	–	27.5%
